Fewer inactive variants are shown than the library holds.
B1: tRNA (parent)
chain: GUUCCGUUGGCGUAAUGGUAACGCGUCUCCCUCCUAAGGAGAAGACUGCGGGUUCGAGUCCCGUACGGAACG

Variants of: B1
Assay: yeast fitness relative to wild type (ratio to wild type); higher = fitter; tRNA-Arg(CCU), competitive growth, 37 C, YPD
Procedure, shortened: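 Gene amplicons from the start population and from each of six end populations were read by 100-nucleotide paired-end sequencing. Those end populations came from pooled Saccharomyces cerevisiae strains carrying tRNA-Arg(CCU) gene variants at the native locus, competed in YPD at 37°C for 24 hours. Fitness relative to wild type was worked out from changes in genotype frequencies. Genotypes needed ≥ 100 starting reads, and estimates < 0.5 were set to 0.5.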

Row | Variant | yeast fitness
1 | U7A A21G C30G A36G C46G C66U | ≤ 0.5
2 | G6C G41C C49G U54C U59G G63A C66U | ≤ 0.5
3 | G6C G50C U53C C55U | ≤ 0.5
4 | G6C G44C G67U | 0.501
5 | U7A A45C C66U | 0.535
6 | G6C U7G C24U C27A C60U | ≤ 0.5
7 | U7A A42C C62U | ≤ 0.5
8 | U7A A37G A40G A43G G52C U59G C66U A69U | ≤ 0.5
9 | U7A A20C | 0.733
10 | U7A A20G | 0.713
11 | G6C G58C C61A | 0.528
12 | G6C U13C C33U A42C C60U A69G | 0.665
13 | U7A C24U | 0.669
14 | G6C U19A | 0.78
15 | G6C U8C G41A A42C G50C A70G | ≤ 0.5
16 | G6U C34U | 0.573
17 | U7A A45C U47A G68A | ≤ 0.5
18 | G6C U35A G44C C60A | ≤ 0.5
19 | U7A C27A C29G C30G U47A A70G | ≤ 0.5
20 | U7A A14G C31U A43C C46U G63C C66U | ≤ 0.5
21 | U7A A36U C55U A65U | 0.555
22 | U7A A21U A42G C55U A70C | ≤ 0.5
23 | G6C U53C C62U C66U | ≤ 0.5
24 | G6C U7G G17C | 0.525

Row | Variant | yeast fitness
25 | U7A C11G C27U A37C G51C | ≤ 0.5
26 | U7A C33G C60G G63A | ≤ 0.5
27 | G6C U53G | 0.519
28 | G6C G41A A45U | ≤ 0.5
29 | G6U U32C | 0.766
30 | G6C G51C A57G C61U A65C | ≤ 0.5
31 | U7A A14C G25A C30G C61U | ≤ 0.5
32 | G6U G44C G56C | ≤ 0.5
33 | G6C U64G | 0.63
34 | G6C U64C | 0.87
35 | U7A C34A C46U | ≤ 0.5
36 | U7A C11A A14C C34A | ≤ 0.5
37 | U7A C27U U32C | 0.575
38 | G6C G17C U32G A40C G67A | 0.603
39 | U7A C30U C66U | ≤ 0.5
40 | U7A C27U C30A A69U | ≤ 0.5
41 | U7A C33A A45C C49U | ≤ 0.5
42 | U7A C11U A36U C62U C66U | ≤ 0.5
43 | G6C G18C C22U C34G A36U C49A A57C C66U | ≤ 0.5
44 | G6C G51A A70G | ≤ 0.5
45 | U7A C24U A69U | ≤ 0.5
46 | G6C U53A C61U | ≤ 0.5
47 | G6C U8C C22U | 0.526
48 | U7A A21C U54C C61G | ≤ 0.5

Row | Variant | yeast fitness
49 | G6C U16G U35A G51C | ≤ 0.5
50 | G6C U7G U16G A43G A65C | 0.805
51 | U7A A21C U26A C30A A45G G52A | 0.547
52 | U7A A21U G38C A45G U59A | ≤ 0.5
53 | U7A A45U C60A | ≤ 0.5
54 | U7A C27A A65U | 0.603
55 | G6C G50A | 0.865
56 | U7A C11U A40G A42U C62A | ≤ 0.5
57 | U7A A20U G52A | ≤ 0.5
58 | U7A A65G | 1.03
59 | U7A A65C | 0.917
60 | G6C G48C A65U A70U | ≤ 0.5
61 | U7A C11A A20G G23A U26G G50A G52A C60U C61G | ≤ 0.5
62 | U7A A42U | 0.696
63 | G6C U8C C33U A43G G58A C60U | ≤ 0.5
64 | U7A C22A G52A G58A | ≤ 0.5
65 | U7A C29G C46G | ≤ 0.5
66 | U7A C11G U28G U32A G38C | ≤ 0.5
67 | U7A C29G U32C G38A | ≤ 0.5
68 | U7A C27U C46G | 0.691
69 | G6C U13G G18A C55G | ≤ 0.5
70 | U7A A43U G52C | ≤ 0.5
71 | G6C U8C C66U | 0.73
72 | U7A A14U C31G | ≤ 0.5

Row | Variant | yeast fitness
73 | U7A C27U G52C | 0.583
74 | U7A C22G | 0.669
75 | U7A C30U | 0.614
76 | U7A C24G C29G C30U A40C | 0.96
77 | G6U C34U C61U | ≤ 0.5
78 | G6C G18A G51C A65C | ≤ 0.5
79 | U7A A21U G51C C62U | 0.816
80 | U7A A20C G50A | ≤ 0.5
81 | U7A A20G C61A | 0.616
82 | U7A C29G A70U | ≤ 0.5
83 | G6C U26C U64A | ≤ 0.5
84 | U7A C30A A70U | 0.601
85 | U7A A14G A21C U47A G48A | ≤ 0.5
86 | U7A C30U C46U C49U | ≤ 0.5
87 | G6C G25A C27G U59A U64G | ≤ 0.5
88 | G6C U13G C22A C34G C62A | 0.59
89 | U7A A14U G68A | ≤ 0.5
90 | U7A C29A G58A C61G | 0.604
91 | G6C G67C | 0.75
92 | G6C G67A | 0.874
93 | G6C G67U | 0.844
94 | G6C U26C G68A | 0.537
95 | G6U A65C | 0.799
96 | U7A A20G C31U A57C A65U | ≤ 0.5

Row | Variant | yeast fitness
97 | U7A C24U C33A G50A A65C | ≤ 0.5
98 | U7A C11U A15G A65C | ≤ 0.5
99 | U7A C29U A37C U53A C55U C60A | ≤ 0.5
100 | U7A A14U C22U C27A C33U A45C U53C A69C | 0.632
101 | U7A A20C G68C | 0.539
102 | G6C U7G | 0.725
103 | G6C U16G C27U C60G | 0.582
104 | U7A A20G G23A A40G U47C A70C | ≤ 0.5
105 | U7A A21C C29U A37G C55U | 0.568
106 | G6C G18C C22U C34G A36U A57C C66U | ≤ 0.5
107 | G6C U7G U16G A43G | 0.707
108 | G6C U8C | 0.662
109 | G6C U53C C62U | 0.589
110 | U7A A37G | 0.585
111 | U7A A37U | 0.696
112 | U7A A20C U59A A65C | 0.662
113 | U7A A20G A43C A57U | ≤ 0.5
114 | U7A A45G C61A A70G | ≤ 0.5
115 | G6C U8C A43U U59C | ≤ 0.5
116 | G6C U13G C55G | 0.659
117 | U7A C22A C29A G44C | ≤ 0.5
118 | U7A A21C A45G | 0.571
119 | U7A A15G G23A C27A U28C C29G C61A | ≤ 0.5
120 | G6C G41C C49G | 0.544

Row | Variant | yeast fitness
121 | G6C G38C G68A A70U | ≤ 0.5
122 | U7A A20G G23A C24U U35A C60A A69C | 0.548
123 | G6C G41C A45G G63A C66G G67C | ≤ 0.5
124 | U7A A43C G48A A57C G68U | ≤ 0.5
125 | G6C U16A | 0.631
126 | G6C U16C | 0.803
127 | G6C U16G | 0.68
128 | U7A A21C C30U A42C G48C | ≤ 0.5
129 | U7A A21U G41A | 0.619
130 | U7A C11A A21C C29U C49U G56A | ≤ 0.5
131 | U7A A57U U59A A69C | 0.702
132 | U7A A15U U53C | ≤ 0.5
133 | U7A A45C G68A | ≤ 0.5
134 | U7A A20G C22A A40G G41C | ≤ 0.5
135 | U7A C29G U64C | ≤ 0.5
136 | U7A C29G A36C G67A | ≤ 0.5
137 | U7A C11G C31G U32C A43U | ≤ 0.5
138 | U7A C29A G50C | ≤ 0.5
139 | G6C U8C G41C | ≤ 0.5
140 | U7A C27A G67A | ≤ 0.5
141 | G6C U7C A14G A20C A57C | ≤ 0.5
142 | G6C G48A | 1.01
143 | G6U C27G | 0.545
144 | G6C U54G | 0.587

Row | Variant | yeast fitness
145 | G6C U54C | 0.898
146 | G6C G41C C49G U59G G63A C66U | 0.54
147 | G6C U32C | 0.994
148 | U7A C31G A70U | ≤ 0.5
149 | U7A C34A A42C G58A | ≤ 0.5
150 | U7A A20G G23A U26G A69C | ≤ 0.5
151 | U7A C11U U47A | ≤ 0.5
152 | G6C G25C | 0.971
153 | G6C G25A | 1.17
154 | U7A A20G G68A | ≤ 0.5
155 | G6C G41A A45C A57C | ≤ 0.5
156 | U7A A37G A40G A43G G52C U59G | 0.556
157 | G6C U8C G25A C34U A43U | ≤ 0.5
158 | U7A A37C A43C | 0.583
159 | G6C U16G C62U | 0.532
160 | G6C U7A C27U | ≤ 0.5
161 | G6C G18A G23A C30U C33U A65G | 0.536
162 | U7A C11U C22U G38C | ≤ 0.5
163 | U7A A57C | 0.54
164 | U7A A57G | 0.759
165 | U7A C24G A69U | ≤ 0.5
166 | U7A A21G C30G A36G | ≤ 0.5
167 | U7A A21U G41A C66A | 0.684
